How the values were obtained:
[1] = system: Human alphaherpesvirus 1; assay: Antiviral activity against Herpes simplex virus-1 F VR 733 infected in African green monkey Vero cells assessed as inhibition of virus-induced cytopathic effect; type: functional; settings: Human alphaherpesvirus 1, Strain F ATCC VR 733, Vero
In short: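 Vero cells (2.5 × 10^4/well) were seeded for 24 h, then the medium was removed. Cells were infected with HSV-1 at 100 TCID50 for 2 h, then given graded compound concentrations. Incubation continued until control CPE reached 4+. Runs were in triplicate, repeated at least three times. IC50 is the minimal concentration inhibiting 50% of CPE, by Reed and Muench.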

[2] = system: Coxsackievirus B3; assay: Antiviral activity against Coxsackievirus B3 infected in African green monkey Vero cells assessed as inhibition of virus-induced cytopathic effect; type: functional; settings: Enterovirus B
In short: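 Vero monolayers were infected with Cox B3 at 100 TCID50 and allowed 2 h adsorption at 37 °C. They were then washed with PBS and kept at 37 °C in MEM with 2% FBS, with or without graded concentrations of test compounds. Read-out was CPE.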

[3] = system: Influenza A virus; assay: Antiviral activity against Influenza A virus A/95-359 infected in MDCK cells assessed as inhibition of virus-induced cytopathic effect; type: functional, cell-based; settings: A/95-359, MDCK
In short: (§1)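 MDCK cells (2.5 × 10^4/well) seeded 24 h, PBS-washed, infected with influenza A/95-359 at 100 TCID50 for 2 h, then exposed to graded compound concentrations until control CPE reached 4+. IC50 = minimal concentration inhibiting 50% of CPE (Reed and Muench); triplicate, at least three separate experiments. […] SI = TC50/IC50.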

[4] = Cytotoxicity against MDCK cells assessed as growth inhibition after 48 hrs; type: cell-based, Canis lupus familiaris; settings: dog, read-out: TC50
In short: (§2)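 Vero or MDCK cells (2.5 × 10^4/well) were seeded for 24 h, then exposed to graded compound concentrations. After 48 h at 37 °C and 5% CO2, cytotoxicity was scored by CPE. TC50 was calculated by Reed and Muench analysis.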

[5] = Cytotoxicity against African green monkey Vero cells assessed as growth inhibition after 48 hrs; type: cell-based; settings: chlorocebus sabaeus, read-out: TC50; in short: as §2
[6] = Selectivity index, ratio of TC50 for MDCK cells to IC50 for Influenza A virus (A/95-359) infected in MDCK cells; type: toxicity, cell-based; settings: dog, read-out: Selectivity Index; in short: as §1
[7] = Selectivity index, ratio of TC50 for African green monkey Vero cells to IC50 for Herpes simplex virus-1 F VR 733 infected in African green monkey Vero cells; type: toxicity; settings: read-out: Selectivity Index
In short: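 Vero cells (2.5 × 10^4/well) seeded 24 h, medium removed, infected with HSV-1 at 100 TCID50 for 2 h, then graded compound concentrations added until control CPE reached 4+. IC50 = minimal concentration inhibiting 50% CPE (Reed and Muench); triplicate, at least three separate experiments. […] SI = TC50/IC50.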

[8] = Selectivity index, ratio of TC50 for African green monkey Vero cells to IC50 for Coxsackievirus B3 infected in African green monkey Vero cells; type: toxicity; settings: read-out: Selectivity Index
In short: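 Vero monolayers infected with 100 TCID50 Coxsackie B3 virus, 2 h adsorption at 37 °C, PBS-washed, then held in MEM plus 2% FBS at 37 °C with graded compound concentrations. […] SI = TC50/IC50.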

C[C@H](CC[C@H](O[C@@H]1OC[C@H](O)[C@H](O)[C@H]1O)C(C)(C)O)[C@H]1CC[C@@]2(C(=O)O)[C@@H]3CCC4=C(CC[C@@H](O[C@@H]5O[C@H](CO)[C@@H](O)[C@H](O)[C@H]5O)C4(C)C)C[C@H]3CC[C@]12C
IC50 [1]: ≥ 33.3 µM | IC50 [2]: ≥ 33.3 µM | IC50 [3]: > 33.3 µM

CC(=O)OC[C@H]1O[C@@H](O[C@@H]2CCC3=C(CC[C@@H]4[C@H](CC[C@]5(C)[C@@H]([C@H](C)CC[C@H](O)C(C)(C)O)CC[C@@]45C(=O)O)C3)C2(C)C)[C@H](O)[C@@H](O)[C@@H]1O
IC50 [1]: ≥ 33.3 µM | IC50 [2]: ≥ 33.3 µM | IC50 [3]: > 11.1 µM | CC50 at 48 h [4]: 48.1 µM

C[C@H](CC[C@H](O[C@@H]1OC[C@H](O)[C@H](O)[C@H]1O)C(C)(C)O)[C@H]1CC[C@@]2(C(=O)O)C3=C(CC[C@]12C)[C@@]1(C)CC[C@@H](O[C@@H]2OC[C@H](O)[C@H](O)[C@H]2O)C(C)(C)[C@@H]1CC3
IC50 [1]: ≥ 33.3 µM | IC50 [2]: ≥ 33.3 µM | IC50 [3]: > 33.3 µM

CC(=O)OC[C@H]1O[C@@H](O[C@@H]2CC[C@]3(C)C4=C(CC[C@H]3C2(C)C)[C@]2(C(=O)O)CC[C@H]([C@H](C)CC[C@H](O[C@@H]3OC[C@H](O)[C@H](O)[C@H]3O)C(C)(C)O)[C@@]2(C)CC4)[C@H](O)[C@@H](O)[C@@H]1O
CC50 at 48 h [5]: > 100 µM | selectivity ratio [6]: 1.7 | IC50 [1]: 14.3 µM | IC50 [2]: ≥ 33.3 µM | selectivity ratio [7]: > 7 | IC50 [3]: 33.3 µM | CC50 at 48 h [4]: 57.7 µM

C[C@H](CC[C@H](O[C@@H]1OC[C@H](O)[C@H](O)[C@H]1O)C(C)(C)O)[C@H]1CC[C@@]2(C(=O)O)[C@@H]3CC[C@H]4C(=CC[C@@H](O[C@@H]5OC[C@H](O)[C@H](O)[C@H]5O)C4(C)C)C[C@H]3CC[C@]12C
IC50 [1]: ≥ 33.3 µM | IC50 [2]: ≥ 33.3 µM | IC50 [3]: > 33.3 µM

C[C@H](CC[C@H](O[C@@H]1OC[C@H](O)[C@H](O)[C@H]1O)C(C)(C)O)[C@H]1CC[C@@]2(C(=O)O)C3=C(CC[C@]12C)[C@@]1(C)CC[C@@H](O[C@@H]2O[C@H](CO)[C@@H](O)[C@H](O)[C@H]2O)C(C)(C)[C@@H]1CC3
IC50 [1]: ≥ 33.3 µM | IC50 [2]: ≥ 33.3 µM | IC50 [3]: > 33.3 µM

C[C@H](CC[C@H](O[C@@H]1O[C@H](CO)[C@@H](O)[C@H](O)[C@H]1O)C(C)(C)O)[C@H]1CC[C@@]2(C(=O)O)[C@@H]3CC[C@@H]4C(=CC[C@@H](O[C@@H]5O[C@H](CO)[C@@H](O)[C@H](O)[C@H]5O)C4(C)C)C[C@H]3CC[C@]12C
selectivity ratio [6]: > 3 | IC50 [1]: ≥ 33.3 µM | IC50 [2]: ≥ 33.3 µM | IC50 [3]: 33.3 µM | CC50 at 48 h [4]: > 100 µM

CC(=O)OC[C@H]1O[C@@H](O[C@@H]2CC=C3C[C@H]4CC[C@]5(C)[C@@H]([C@H](C)CC[C@H](O[C@@H]6OC[C@H](O)[C@H](O)[C@H]6O)C(C)(C)O)CC[C@@]5(C(=O)O)[C@@H]4CC[C@H]3C2(C)C)[C@H](O)[C@@H](O)[C@@H]1O
CC50 at 48 h [5]: > 100 µM | IC50 [1]: 19.3 µM | IC50 [2]: ≥ 33.3 µM | selectivity ratio [7]: > 5.2 | IC50 [3]: > 33.3 µM

C[C@H](CC[C@H](O[C@@H]1OC[C@H](O)[C@H](O)[C@H]1O)C(C)(C)O)[C@H]1CC[C@@]2(C(=O)O)[C@@H]3CCC4=C(CC[C@@H](O[C@H]5OC[C@@H](O)[C@@H](O)[C@@H]5O)C4(C)C)C[C@H]3CC[C@]12C
IC50 [1]: ≥ 33.3 µM | IC50 [2]: ≥ 33.3 µM | IC50 [3]: > 33.3 µM

C[C@H](CC[C@H](O)C(C)(C)O)[C@H]1CC[C@@]2(C(=O)O)[C@@H]3CCC4=C(CC[C@@H](O[C@@H]5O[C@H](CO)[C@@H](O)[C@H](O)[C@H]5O)C4(C)C)C[C@H]3CC[C@]12C
selectivity ratio [6]: 3 | IC50 [1]: ≥ 33.3 µM | IC50 [2]: ≥ 33.3 µM | IC50 [3]: 33.3 µM | CC50 at 48 h [4]: 100 µM

C[C@H](CC[C@H](O)C(C)(C)O)[C@H]1CC[C@@]2(C(=O)O)C3=C(CC[C@]12C)[C@@]1(C)CC[C@@H](O[C@@H]2O[C@H](CO)[C@@H](O)[C@H](O)[C@H]2O)C(C)(C)[C@@H]1CC3
IC50 [1]: ≥ 33.3 µM | IC50 [2]: ≥ 33.3 µM | IC50 [3]: > 33.3 µM

CC(=O)OC[C@H]1O[C@@H](O[C@@H]2CC=C3C[C@H]4CC[C@]5(C)[C@@H]([C@H](C)CC[C@H](O)C(C)(C)O)CC[C@@]5(C(=O)O)[C@@H]4CC[C@@H]3C2(C)C)[C@H](O)[C@@H](O)[C@@H]1O
IC50 [1]: ≥ 33.3 µM | IC50 [2]: ≥ 33.3 µM | IC50 [3]: > 33.3 µM

C[C@H](CC[C@H](O)C(C)(C)O)[C@H]1CC[C@@]2(C(=O)O)[C@@H]3CC[C@@H]4C(=CC[C@@H](O)C4(C)C)C[C@H]3CC[C@]12C
selectivity ratio [6]: > 3.9 | IC50 [1]: ≥ 33.3 µM | IC50 [2]: ≥ 33.3 µM | IC50 [3]: 25.9 µM | CC50 at 48 h [4]: > 100 µM

CC(=O)OC[C@H]1O[C@@H](O[C@@H]2CCC3=C(CC[C@@H]4[C@H](CC[C@]5(C)[C@@H]([C@H](C)CC[C@H](O[C@@H]6OC[C@H](O)[C@H](O)[C@H]6O)C(C)(C)O)CC[C@@]45C(=O)O)C3)C2(C)C)[C@H](O)[C@@H](O)[C@@H]1O
IC50 [1]: ≥ 33.3 µM | IC50 [2]: ≥ 33.3 µM | IC50 [3]: > 33.3 µM

C[C@H](CC[C@H](O[C@H]1O[C@@H](CO)[C@H](O)[C@@H](O)[C@@H]1O)C(C)(C)O)[C@H]1CC[C@@]2(C(=O)O)C3=C(CC[C@]12C)[C@@]1(C)CC[C@@H](O[C@@H]2O[C@H](CO)[C@@H](O)[C@H](O)[C@H]2O)C(C)(C)[C@@H]1CC3
IC50 [1]: ≥ 33.3 µM | IC50 [2]: ≥ 33.3 µM | IC50 [3]: > 33.3 µM

C[C@H]1[C@H](C)CC[C@@]23CC[C@]4(C)[C@](OC2=O)([C@H](O)C[C@@H]2[C@@]5(C)C[C@@H](O)[C@@H](O)C(CO)(CO)[C@@H]5CC[C@]24C)[C@H]13
IC50 [1]: ≥ 33.3 µM | IC50 [2]: ≥ 33.3 µM | IC50 [3]: > 33.3 µM

C[C@H]1[C@H](C)CC[C@@]23CC[C@@]4(C)[C@@]5(C)[C@H](C[C@@H](O)[C@]4(OC2=O)[C@H]13)[C@@]1(C)C[C@@H](O)[C@@H](O)[C@](C)(CO)[C@@H]1C[C@@H]5O
IC50 [1]: ≥ 33.3 µM | IC50 [2]: ≥ 33.3 µM | IC50 [3]: > 33.3 µM

C[C@H](CC[C@H](O[C@@H]1O[C@H](CO)[C@@H](O)[C@H](O)[C@H]1O)C(C)(C)O)[C@H]1CC[C@@]2(C(=O)O)C3=C(CC[C@]12C)[C@@]1(C)CC[C@@H](O)C(C)(C)[C@@H]1CC3
CC50 at 48 h [5]: 57.7 µM | IC50 [1]: 23.1 µM | IC50 [2]: ≥ 33.3 µM | selectivity ratio [7]: 2.5 | IC50 [3]: > 33.3 µM

C[C@H](CC[C@H](O[C@@H]1OC[C@H](O)[C@H](O)[C@H]1O)C(C)(C)O)[C@H]1CC[C@@]2(C(=O)O)[C@@H]3CC[C@H]4C(=CC[C@@H](O[C@@H]5O[C@H](CO)[C@@H](O)[C@H](O)[C@H]5O)C4(C)C)C[C@H]3CC[C@]12C
IC50 [1]: ≥ 33.3 µM | IC50 [2]: ≥ 33.3 µM | IC50 [3]: > 33.3 µM

Nc1nc2c(ncn2COCCO)c(=O)[nH]1 [ACYCLOVIR]
CC50 at 48 h [5]: > 100 µM | IC50 [1]: 0.41 µM | selectivity ratio [7]: > 244

CCOC(=O)C1=C[C@@H](OC(CC)CC)[C@H](NC(C)=O)[C@@H](N)C1 [OSELTAMIVIR]
selectivity ratio [6]: 741 | IC50 [3]: 1.7 µM

Cc1cc(CCCOc2c(C)cc(-c3noc(C(F)(F)F)n3)cc2C)on1 [PLECONARIL]
CC50 at 48 h [5]: 15.4 µM | selectivity ratio [8]: 15400 | IC50 [2]: 0.001 µM
